In series [1] the test system is Rattus norvegicus. As to the kind of experiment: Hypolipidemic activity in Wistar rat assessed as reduction in plasma cholesterol level at 524 umol/kg/day administered through diet for 4 days. Format: functional. The conditions noted are these: 96 h. In short, it runs like this: (§1)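 Young male Wistar rats, 170-190 g initial weight, groups of six, given compound mixed thoroughly into Purina Lab Chow ad libitum for 4 or 10 days as stated. Daily dose calculated from food consumption and body weight. Bled by cardiac puncture at end of treatment; plasma cholesterol measured by automated procedure. Expressed as percent reduction versus simultaneous untreated control group; Student's t test.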

Series [2] concerns Rattus norvegicus. The experiment in a line: Hypolipidemic activity in Wistar rat assessed as reduction in plasma triglyceride level at 524 umol/kg/day administered through diet for 4 days. Format: functional. The conditions noted are these: 96 h.
Series [3] concerns Rattus norvegicus. As to the kind of experiment: Increase in liver weight in Wistar rat at 524 umol/kg/day administered through diet for 4 days. It is filed as ADME, organism-based. The conditions noted are these: in vivo, po, 96 h.
Series [4] deals with Rattus norvegicus. As to the kind of experiment: Increase in liver weight in Wistar rat at 471 umol/kg/day administered through diet for 4 days. Format: ADME, organism-based. The conditions noted are these: in vivo, po, 96 h.
The test system of series [5] is Rattus norvegicus. As to the kind of experiment: Hypolipidemic activity in Wistar rat assessed as reduction in plasma cholesterol level at 471 umol/kg/day administered through diet for 4 days. Format: functional. The conditions noted are these: 96 h. In a few lines: as §1
Series [6] deals with Rattus norvegicus. The experiment in a line: Hypolipidemic activity in Wistar rat assessed as reduction in plasma triglyceride level at 471 umol/kg/day administered through diet for 4 days. Format: functional. The conditions noted are these: 96 h.
The test system of series [7] is Rattus norvegicus. The experiment in a line: Increase in liver weight in Wistar rat at 404 umol/kg/day administered through diet for 4 days. The conditions noted are these: in vivo, po, 96 h. It is filed as ADME, organism-based.
Series [8] relates to Rattus norvegicus. The experiment in a line: Increase in liver weight in Wistar rat at 381 umol/kg/day administered through diet for 4 days. The conditions noted are these: in vivo, po, 96 h. It is filed as ADME, organism-based.
The test system of series [9] is Rattus norvegicus. The experiment in a line: Hypolipidemic activity in Wistar rat assessed as reduction in plasma cholesterol level at 381 umol/kg/day administered through diet for 4 days. It is filed as functional. The conditions noted are these: 96 h. In a few lines:
(§2)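 Young male Wistar rats, 170-190 g at start, in groups of six, given compound mixed into Purina Lab Chow ad libitum for 4 or 10 days as stated. Daily dose was calculated from food consumption and body weight. Plasma was taken by cardiac puncture at the end and cholesterol measured by automated procedure. Results are % reduction versus a concurrent untreated control group, with Student's t test.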

In series [10] the test system is Rattus norvegicus. As to the kind of experiment: Hypolipidemic activity in Wistar rat assessed as reduction in plasma triglyceride level at 381 umol/kg/day administered through diet for 4 days. The conditions noted are these: 96 h. Format: functional. In short, it runs like this: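 Young male Wistar rats (170-190 g initial weight), groups of six, fed test compound mixed into Purina Lab Chow ad libitum; daily dose calculated from food consumption and body weight. Bled by cardiac puncture at end of treatment; plasma triglycerides measured by automated procedure. Results given as percent reduction versus a simultaneous untreated control group, with significance by Student's t test.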

Series [11] deals with Rattus norvegicus. As to the kind of experiment: Increase in liver weight in Wistar rat at 423 umol/kg/day administered through diet for 4 days. The conditions noted are these: in vivo, po, 96 h. Format: ADME, organism-based.
The subject of series [12] is Rattus norvegicus. The experiment in a line: Hypolipidemic activity in Wistar rat assessed as reduction in plasma cholesterol level at 423 umol/kg/day administered through diet for 4 days. Format: functional. The conditions noted are these: 96 h. In a few lines: as §1
The subject of series [13] is Rattus norvegicus. The experiment in a line: Hypolipidemic activity in Wistar rat assessed as reduction in plasma triglyceride level at 423 umol/kg/day administered through diet for 4 days. It is filed as functional. The conditions noted are these: 96 h.
The subject of series [14] is Rattus norvegicus. As to the kind of experiment: Increase in cholesterol level in Wistar rat liver at 406 umol/kg/day administered through diet for 10 days. It is filed as ADME, organism-based. The conditions noted are these: in vivo, po, 240 h.
For series [15], the system named is Rattus norvegicus. The experiment in a line: Increase in liver weight in Wistar rat at 406 umol/kg/day administered through diet for 10 days. It is filed as ADME, organism-based. The conditions noted are these: in vivo, po, 240 h.
Series [16] deals with Rattus norvegicus. As to the kind of experiment: Hypolipidemic activity in Wistar rat assessed as reduction in plasma triglyceride level at 406 umol/kg/day administered through diet for 10 days. It is filed as functional. The conditions noted are these: 240 h.
The test system of series [17] is Rattus norvegicus. As to the kind of experiment: Hypolipidemic activity in Wistar rat assessed as reduction in plasma triglyceride level at 400 umol/kg/day administered through diet for 4 days. Format: functional. The conditions noted are these: 96 h.
Series [18] relates to Rattus norvegicus. The experiment in a line: Increase in cholesterol level in Wistar rat liver at 400 umol/kg/day administered through diet for 4 days. It is filed as ADME, organism-based. The conditions noted are these: in vivo, po, 96 h.
For series [19], the system named is Rattus norvegicus. As to the kind of experiment: Hypolipidemic activity in Wistar rat assessed as reduction in plasma cholesterol level at 400 umol/kg/day administered through diet for 4 days. It is filed as functional. The conditions noted are these: 96 h. In a few lines: as §2
Series [20] relates to Rattus norvegicus. As to the kind of experiment: Increase in liver weight in Wistar rat at 400 umol/kg/day administered through diet for 4 days. Format: ADME, organism-based. The conditions noted are these: in vivo, po, 96 h.
The test system of series [21] is Rattus norvegicus. As to the kind of experiment: Hypolipidemic activity in Wistar rat assessed as reduction in plasma cholesterol level at 406 umol/kg/day administered through diet for 10 days. Format: functional. The conditions noted are these: 240 h. In a few lines: as §2
Series [22] concerns Rattus norvegicus. The experiment in a line: Increase in liver weight in Wistar rat at 89 umol/kg/day administered through diet for 10 days. Format: ADME, organism-based. The conditions noted are these: in vivo, po, 240 h.
For series [23], the system named is Rattus norvegicus. As to the kind of experiment: Hypolipidemic activity in Wistar rat assessed as reduction in plasma triglyceride level at 303 umol/kg/day administered through diet for 10 days. It is filed as functional. The conditions noted are these: 240 h. In short, it runs like this:
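Young male Wistar rats, 170-190 g initial weight, six per group, fed drug mixed thoroughly into Purina Lab Chow ad libitum for the stated days; daily dose calculated from food consumption and body weight. Bled by cardiac puncture at end; plasma cholesterol and triglycerides by automated procedures, expressed as percent reduction versus simultaneous untreated controls; Student's t test.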

Series [24] concerns Rattus norvegicus. The experiment in a line: Increase in liver weight in Wistar rat at 303 umol/kg/day administered through diet for 10 days. The conditions noted are these: in vivo, po, 240 h. It is filed as ADME, organism-based.
Series [25] has as its system Rattus norvegicus. The experiment in a line: Increase in cholesterol level in Wistar rat liver at 303 umol/kg/day administered through diet for 10 days. It is filed as ADME, organism-based. The conditions noted are these: in vivo, po, 240 h.
For series [26], the system named is Rattus norvegicus. As to the kind of experiment: Hypolipidemic activity in Wistar rat assessed as reduction in plasma triglyceride level at 89 umol/kg/day administered through diet for 10 days. It is filed as functional. The conditions noted are these: 240 h.
Series [27] has as its system Rattus norvegicus. The experiment in a line: Hypolipidemic activity in Wistar rat assessed as reduction in plasma cholesterol level at 303 umol/kg/day administered through diet for 10 days. Format: functional. The conditions noted are these: 240 h. In a few lines: as §2
Series [28] relates to Rattus norvegicus. As to the kind of experiment: Hypolipidemic activity in Wistar rat assessed as reduction in plasma triglyceride level at 944 umol/kg/day administered through diet for 10 days. The conditions noted are these: 240 h. Format: functional.
Series [29] relates to Rattus norvegicus. As to the kind of experiment: Increase in cholesterol level in Wistar rat liver at 944 umol/kg/day administered through diet for 10 days. The conditions noted are these: in vivo, po, 240 h. Format: ADME, organism-based.
The subject of series [30] is Rattus norvegicus. The experiment in a line: Increase in liver weight in Wistar rat at 944 umol/kg/day administered through diet for 10 days. It is filed as ADME, organism-based. The conditions noted are these: in vivo, po, 240 h.
For series [31], the system named is Rattus norvegicus. The experiment in a line: Increase in cholesterol level in Wistar rat liver at 89 umol/kg/day administered through diet for 10 days. Format: ADME, organism-based. The conditions noted are these: in vivo, po, 240 h.
In series [32] the test system is Rattus norvegicus. As to the kind of experiment: Hypolipidemic activity in Wistar rat assessed as reduction in plasma cholesterol level at 89 umol/kg/day administered through diet for 10 days. Format: functional. The conditions noted are these: 240 h. In short, it runs like this: (§3)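 Young male Wistar rats (initial weight 170-190 g), groups of six, fed compound mixed into Purina Lab Chow ad libitum for 4 or 10 days; daily dose calculated from food consumption and body weight. Bled by cardiac puncture; plasma cholesterol and triglycerides by automated procedures; percent reduction versus simultaneous untreated controls, Student's t test.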

Series [33] deals with Rattus norvegicus. The experiment in a line: Hypolipidemic activity in Wistar rat assessed as reduction in plasma cholesterol level at 944 umol/kg/day administered through diet for 10 days. It is filed as functional. The conditions noted are these: 240 h. In short, it runs like this: as §3

The structures appear in SMILES notation.

For the compound `CCCCCCCCCCCCCCOc1ccco1`, the inhibition in vivo at 524 µmol/kg in series [1] and in [2] was 0% each time. Further, the Activity in [3] amounted to 1%.

`CCCCCCCCCCCCCCOc1ccc(C(=O)O)c(C)c1` displayed an Activity in series [4] of 5%. Besides, the inhibition in vivo at 471 µmol/kg in [5] came out at 6%; in series [6] it was 27%.

For `CCCCCCCCCCCCCCCCSc1ccc(C(=O)O)cc1`, the Activity in [7] stood at 6%.

In [8], `CCCCCCCCCCCCCCOc1c(Cl)cc(C(=O)OC)cc1Cl` registered an Activity of 0%. In addition, the inhibition in vivo at 381 µmol/kg in series [9] amounted to 1%; in [10], 73%.

The compound `CCCCCCCCCCCCCCOc1ccc(C(=O)OC)cc1C(=O)OC` had an Activity in series [11] of 0%. In addition, the inhibition in vivo at 423 µmol/kg was 7% in series [12] and 10% in series [13].

With `CCCCCCCCCCCCOc1ccc(C(=O)CC(=O)OC)cc1`, the Activity came out at 24% in series [14], 34% in series [15], 32% in series [18] and 22% in [20]. Further, the inhibition in vivo at 406 µmol/kg in series [16] amounted to 71%; in series [21] it was 27%. Besides, the inhibition in vivo at 400 µmol/kg in series [17] was 84%; in series [19], 35%.

For `CCCCCCCCCCCCc1ccc(C(=O)CC(=O)OC)cc1`, the Activity turned out to be 8% in series [22]; 7% in series [24]; 97% in series [25]; 151% in series [29]; 20% in series [30]; 38% in series [31]. Also, the inhibition in vivo at 303 µmol/kg was found to be 63% in series [23] and 37% in series [27]. Further, the inhibition in vivo at 89 µmol/kg came out at 6% in [26] and 4% in series [32]. Also, the inhibition in vivo at 944 µmol/kg is 84% in series [28] and 53% in series [33].

Values taken from ChEMBL document CHEMBL3272012, “5-(Tetradecyloxy)-2-furancarboxylic acid and related hypolipidemic fatty acid-like alkyloxyarylcarboxylic acids” (J Med Chem, 1977).
